Among the data in ChEMBL document CHEMBL1141568, “Malaria-infected mice are cured by oral administration of new artemisinin derivatives” (2008) are Survival and Activity values, retold here.

Holding throughout (format): functional
Assay [1] concerns Plasmodium berghei. The assay can be described thus: Antimalarial activity as survival time in Plasmodium berghei-infected NMRI mice (Mus musculus) at 10 mg/kg peroral dose three times daily. The following applies: route oral. The essentials: (§1)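 P. berghei GFP ANKA, 2 × 10⁷ parasitized erythrocytes given intravenously to NMRI mice on day 0. Compound in 70/30 Tween 80/ethanol, diluted 10× with water, given orally at 10 mL/kg at 24, 48 and 72 h postinfection; n = 3 per group. Read-out is average survival in days after infection, with individual survival also given. Cure means no blood parasites by flow cytometry on day 30.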

Assay [2] has as its system Plasmodium berghei. The assay can be described thus: Antimalarial survival activity in Plasmodium berghei infected NMRI mice (Mus musculus) at 30 mg/kg peroral dose (3x daily). The note with it: route oral. A digest of the protocol: as §1
In assay [3] the test system is Plasmodium berghei. As to the kind of experiment: Antimalarial survival activity in Plasmodium berghei infected NMRI mice (Mus musculus) at 30 mg/kg peroral dose. The note with it: route oral. A digest of the protocol: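 NMRI mice were infected intravenously on day 0 with 2 × 10⁷ P. berghei GFP ANKA parasitized erythrocytes. One oral dose of 30 mg/kg was given 24 h postinfection in 70/30 Tween 80/ethanol diluted 10× with water, at 10 mL/kg; n = 3 per group. Read-out is average survival in days after infection.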

In assay [4] the test system is Plasmodium berghei. The assay can be described thus: Reduced parasitemia in Plasmodium berghei infected NMRI mice (Mus musculus). The arrangement: concentration or dose not given beside the values. A digest of the protocol:
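P. berghei GFP ANKA infection (2 × 10⁷ parasitized erythrocytes i.v., day 0) in NMRI mice, n = 3 per group. One oral dose of 1 × 30 mg/kg at 24 h postinfection, in Tween 80/ethanol 70/30 diluted 10× with water. Blood parasitemia on day 3 postinfection by flow cytometry, given as % suppression against untreated infected mice.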

Each structure is given as a SMILES string.

As for `CNC(=O)N1CCC2(CC1)OCC(C[C@H]1O[C@@H]3O[C@]4(C)CC[C@H]5[C@H](C)CC[C@@H]([C@H]1C)[C@@]35OO4)(C[C@H]1O[C@@H]3O[C@]4(C)CC[C@H]5[C@H](C)CC[C@@H]([C@H]1C)[C@@]35OO4)O2` (stereo partly specified), the Survival is 13.3 days with Plasmodium berghei [1] and “>=30 day” with Plasmodium berghei [2].

In the case of `C[C@H]1[C@@H](CC2(C[C@H]3O[C@@H]4O[C@]5(C)CC[C@H]6[C@H](C)CC[C@@H]([C@H]3C)[C@@]46OO5)COCO2)O[C@@H]2O[C@]3(C)CC[C@H]4[C@H](C)CC[C@@H]1[C@@]24OO3` (stereo partly specified), the Survival in the assay with Plasmodium berghei [1] is 11 days; in the assay on Plasmodium berghei [2], “>=30 day”.

`Cc1ccc(COCC(C[C@H]2O[C@@H]3O[C@]4(C)CC[C@H]5[C@H](C)CC[C@@H]([C@H]2C)[C@@]35OO4)C[C@H]2O[C@@H]3O[C@]4(C)CC[C@H]5[C@H](C)CC[C@@H]([C@H]2C)[C@@]35OO4)cc1` (stereo partly specified): the Survival with Plasmodium berghei [1] was 8 days; in the assay on Plasmodium berghei [2], “>=30 day”.

Turning to `C[C@H]1[C@@H](CC2(C[C@H]3O[C@@H]4O[C@]5(C)CC[C@H]6[C@H](C)CC[C@@H]([C@H]3C)[C@@]46OO5)COC3(CCC(=O)CC3)O2)O[C@@H]2O[C@]3(C)CC[C@H]4[C@H](C)CC[C@@H]1[C@@]24OO3` (stereo partly specified), the Survival in the assay on Plasmodium berghei [1] is 16.3 days; in the assay on Plasmodium berghei [2], “>=30 day”; in the assay on Plasmodium berghei [3] it was 8.3 days. Also, the Activity in the assay on Plasmodium berghei [4] was determined as 99.6%.

For the molecule `C[C@H]1[C@@H](CC2(C[C@H]3O[C@@H]4O[C@]5(C)CC[C@H]6[C@H](C)CC[C@@H]([C@H]3C)[C@@]46OO5)COC3(CCC3)O2)O[C@@H]2O[C@]3(C)CC[C@H]4[C@H](C)CC[C@@H]1[C@@]24OO3` (stereo partly specified), the Survival with Plasmodium berghei [1] is 7 days; with Plasmodium berghei [2], “>=30 day”.

For the molecule `CCOP(=S)(OCC)OCC(C[C@H]1O[C@@H]2O[C@]3(C)CC[C@H]4[C@H](C)CC[C@@H]([C@H]1C)[C@@]24OO3)C[C@H]1O[C@@H]2O[C@]3(C)CC[C@H]4[C@H](C)CC[C@@H]([C@H]1C)[C@@]24OO3` (stereo partly specified), the Survival in the assay on Plasmodium berghei [1] amounted to 7.7 days; in the assay on Plasmodium berghei [2] it was 24.7 days.

Regarding `CCN(CC)C(=O)OCC(C[C@H]1O[C@@H]2O[C@]3(C)CC[C@H]4[C@H](C)CC[C@@H]([C@H]1C)[C@@]24OO3)C[C@H]1O[C@@H]2O[C@]3(C)CC[C@H]4[C@H](C)CC[C@@H]([C@H]1C)[C@@]24OO3` (stereo partly specified), the results for the Survival in the assay with Plasmodium berghei [1], with Plasmodium berghei [2] and in the assay with Plasmodium berghei [3] were 14 days, “>=30 day” and 11.7 days, respectively. This molecule registered an Activity in the assay with Plasmodium berghei [4] of 99.3%.

`C[C@H]1[C@@H](CC2(C[C@H]3O[C@@H]4O[C@]5(C)CC[C@H]6[C@H](C)CC[C@@H]([C@H]3C)[C@@]46OO5)COC3(CCOCC3)O2)O[C@@H]2O[C@]3(C)CC[C@H]4[C@H](C)CC[C@@H]1[C@@]24OO3` (stereo partly specified): the Survival was 15.7 days with Plasmodium berghei [1], “>=30 day” in the assay on Plasmodium berghei [2] and 9 days with Plasmodium berghei [3]. In the assay on Plasmodium berghei [4], this molecule showed an Activity of 99.5%.

As to `C[C@H]1[C@@H](CC(C[C@H]2O[C@@H]3O[C@]4(C)CC[C@H]5[C@H](C)CC[C@@H]([C@H]2C)[C@@]35OO4)=NNC(=O)c2ccncc2)O[C@@H]2O[C@]3(C)CC[C@H]4[C@H](C)CC[C@@H]1[C@@]24OO3`, the figures for the Survival in the assay on Plasmodium berghei [1], in the assay on Plasmodium berghei [2] and in the assay on Plasmodium berghei [3] were 17.7 days, “>=30 day” and 10 days, respectively. For the same molecule, in the assay on Plasmodium berghei [4], the Activity came out at 99.4%.

On to `C[C@H]1[C@@H](CC2(C[C@H]3O[C@@H]4O[C@]5(C)CC[C@H]6[C@H](C)CC[C@@H]([C@H]3C)[C@@]46OO5)COC3(CCN(C(=O)c4ccccc4)CC3)O2)O[C@@H]2O[C@]3(C)CC[C@H]4[C@H](C)CC[C@@H]1[C@@]24OO3` (stereo partly specified), for which the figures for the Survival in the assay on Plasmodium berghei [1] and in the assay on Plasmodium berghei [3] were 15.7 days and 10 days, respectively. Also, the Activity with Plasmodium berghei [4] stood at 99%.

Take `C[C@H]1[C@@H](CC(C[C@H]2O[C@@H]3O[C@]4(C)CC[C@H]5[C@H](C)CC[C@@H]([C@H]2C)[C@@]35OO4)C(=O)NCC2CCCCC2)O[C@@H]2O[C@]3(C)CC[C@H]4[C@H](C)CC[C@@H]1[C@@]24OO3` (stereo partly specified): the results for the Survival in the assay with Plasmodium berghei [1] and with Plasmodium berghei [2] were 7 days and “>=30 day”, respectively.

For the molecule `C[C@H]1[C@@H](CC(C[C@H]2O[C@@H]3O[C@]4(C)CC[C@H]5[C@H](C)CC[C@@H]([C@H]2C)[C@@]35OO4)c2nnc(-c3ccc(F)cc3)o2)O[C@@H]2O[C@]3(C)CC[C@H]4[C@H](C)CC[C@@H]1[C@@]24OO3` (stereo partly specified), the Survival with Plasmodium berghei [3] turned out to be 10 days. Also, the Activity with Plasmodium berghei [4] turned out to be 98.8%.

Consider `Cc1noc(C(C[C@H]2O[C@@H]3O[C@]4(C)CC[C@H]5[C@H](C)CC[C@@H]([C@H]2C)[C@@]35OO4)C[C@H]2O[C@@H]3O[C@]4(C)CC[C@H]5[C@H](C)CC[C@@H]([C@H]2C)[C@@]35OO4)n1` (stereo partly specified), for which the Survival in the assay on Plasmodium berghei [3] is 13.7 days. In the assay on Plasmodium berghei [4], the Activity amounted to 98.9%.

For `C[C@H]1[C@@H](CC(C[C@H]2O[C@@H]3O[C@]4(C)CC[C@H]5[C@H](C)CC[C@@H]([C@H]2C)[C@@]35OO4)C(=O)NCC(C)(C)C)O[C@@H]2O[C@]3(C)CC[C@H]4[C@H](C)CC[C@@H]1[C@@]24OO3` (stereo partly specified), the Survival is 6 days with Plasmodium berghei [1] and 27.7 days in the assay with Plasmodium berghei [2].

Take `C[C@H]1[C@@H](CC(C[C@H]2O[C@@H]3O[C@]4(C)CC[C@H]5[C@H](C)CC[C@@H]([C@H]2C)[C@@]35OO4)C(=O)NCc2ccncc2)O[C@@H]2O[C@]3(C)CC[C@H]4[C@H](C)CC[C@@H]1[C@@]24OO3` (stereo partly specified): the Survival in the assay on Plasmodium berghei [1] is 7 days; in the assay on Plasmodium berghei [2], 11.3 days.

Consider `C[C@H]1[C@@H](CC(O)(COC(=O)c2ccccc2)C[C@H]2O[C@@H]3O[C@]4(C)CC[C@H]5[C@H](C)CC[C@@H]([C@H]2C)[C@@]35OO4)O[C@@H]2O[C@]3(C)CC[C@H]4[C@H](C)CC[C@@H]1[C@@]24OO3` (stereo partly specified), for which the Survival with Plasmodium berghei [1] was determined as 6 days; in the assay with Plasmodium berghei [2], 20.7 days.

Regarding `C[C@H]1[C@@H](CC(C[C@H]2O[C@@H]3O[C@]4(C)CC[C@H]5[C@H](C)CC[C@@H]([C@H]2C)[C@@]35OO4)C(=O)N[C@@H](C)c2ccc(F)cc2)O[C@@H]2O[C@]3(C)CC[C@H]4[C@H](C)CC[C@@H]1[C@@]24OO3` (stereo partly specified), the Survival in the assay with Plasmodium berghei [3] came out at 12.7 days. The Activity in the assay on Plasmodium berghei [4] is on record as 98.9%.

On to `C[C@@H]1CC[C@H]2[C@@H](C)C(OC(=O)CCC(=O)[O-])O[C@@H]3O[C@]4(C)CC[C@@H]1[C@]32OO4.[Na+]` (stereo partly specified), for which the Survival in the assay with Plasmodium berghei [2] is 7.2 days; in the assay on Plasmodium berghei [3], 7.6 days. In the assay with Plasmodium berghei [4], this molecule returned an Activity of 92%.

The molecule `COC(=O)c1ccc(CNC(=O)C(C[C@H]2O[C@@H]3O[C@]4(C)CC[C@H]5[C@H](C)CC[C@@H]([C@H]2C)[C@@]35OO4)C[C@H]2O[C@@H]3O[C@]4(C)CC[C@H]5[C@H](C)CC[C@@H]([C@H]2C)[C@@]35OO4)cc1` (stereo partly specified) registered a Survival in the assay on Plasmodium berghei [1] of 10 days.

As for `Cc1ccc(CNC(=O)C(C[C@H]2O[C@@H]3O[C@]4(C)CC[C@H]5[C@H](C)CC[C@@H]([C@H]2C)[C@@]35OO4)C[C@H]2O[C@@H]3O[C@]4(C)CC[C@H]5[C@H](C)CC[C@@H]([C@H]2C)[C@@]35OO4)cc1` (stereo partly specified), the Survival in the assay on Plasmodium berghei [3] was 10.3 days. Besides, the Activity in the assay with Plasmodium berghei [4] was determined as 99%.

Consider `CCOC(=O)N1CCC2(CC1)OCC(C[C@H]1O[C@@H]3O[C@]4(C)CC[C@H]5[C@H](C)CC[C@@H]([C@H]1C)[C@@]35OO4)(C[C@H]1O[C@@H]3O[C@]4(C)CC[C@H]5[C@H](C)CC[C@@H]([C@H]1C)[C@@]35OO4)O2` (stereo partly specified), for which the Survival is 14 days in the assay on Plasmodium berghei [1], “>=30 day” in the assay with Plasmodium berghei [2] and 8.7 days with Plasmodium berghei [3]. For the same molecule, the Activity in the assay on Plasmodium berghei [4] is reported as 99.6%.

On to `C[C@H]1[C@@H](CC2(C[C@H]3O[C@@H]4O[C@]5(C)CC[C@H]6[C@H](C)CC[C@@H]([C@H]3C)[C@@]46OO5)COC3(CCS(=O)(=O)CC3)O2)O[C@@H]2O[C@]3(C)CC[C@H]4[C@H](C)CC[C@@H]1[C@@]24OO3`, for which the figures for the Survival in the assay on Plasmodium berghei [1] and with Plasmodium berghei [2] were 8.3 days and “>=30 day”, respectively.

Take `C[C@H]1[C@@H](CC(O)(COCC#CCOCc2ccc(F)cc2)C[C@H]2O[C@@H]3O[C@]4(C)CC[C@H]5[C@H](C)CC[C@@H]([C@H]2C)[C@@]35OO4)O[C@@H]2O[C@]3(C)CC[C@H]4[C@H](C)CC[C@@H]1[C@@]24OO3` (stereo partly specified): the Survival with Plasmodium berghei [3] amounted to 6.3 days. The same molecule gave an Activity with Plasmodium berghei [4] of 88%.

As for `C[C@H]1[C@@H](CC(O)(COCc2ccncc2)C[C@H]2O[C@@H]3O[C@]4(C)CC[C@H]5[C@H](C)CC[C@@H]([C@H]2C)[C@@]35OO4)O[C@@H]2O[C@]3(C)CC[C@H]4[C@H](C)CC[C@@H]1[C@@]24OO3` (stereo partly specified), the Survival in the assay on Plasmodium berghei [1] is 14.7 days; in the assay with Plasmodium berghei [2], “>=30 day”; in the assay with Plasmodium berghei [3], 10 days. In the assay on Plasmodium berghei [4], this molecule had an Activity of 99.2%.
